From ChEMBL document CHEMBL5260840 (J Med Chem, 2019)
Calls of active or inactive are those of the source. No cut-off for these calls is given here.

Columns and labels:
[1] = target: T1, von Hippel-Lindau disease tumor suppressor/Bromodomain-containing protein 7 (Homo sapiens) (UniProt Q9NPI1+P40337); assay: PROTAC activity at VHL/BRD7 in human Ri-1 cells assessed as BRD7 protein degradation in the presence of MG132 by Western blot analysis; format: cell-based
[2] = tested on: A204; assay: Antiproliferative activity against human A204 cells assessed as inhibition of cell growth incubated for 7 days by CellTiterGlo assay; format: functional, cell-based; conditions: A204, 168 h
[3] = target: T2, von Hippel-Lindau disease tumor suppressor/Bromodomain-containing protein 9 (Homo sapiens) (UniProt Q9H8M2+P40337); assay: PROTAC activity at VHL/BRD9 in human Ri-1 cells assessed as BRD9 protein degradation at 100 nM pre-incubated for 30 mins with VH298 followed by compound addition and measured after 4 hrs by Western blot analysis; format: cell-based
T2 sequence (P40337 whole entry, looked up): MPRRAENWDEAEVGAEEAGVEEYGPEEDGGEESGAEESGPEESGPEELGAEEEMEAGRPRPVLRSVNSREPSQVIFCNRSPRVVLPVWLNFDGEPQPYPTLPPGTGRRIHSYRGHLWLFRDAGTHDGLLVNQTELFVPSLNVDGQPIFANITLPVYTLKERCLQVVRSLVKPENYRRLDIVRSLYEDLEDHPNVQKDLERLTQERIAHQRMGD
T2 sequence (Q9H8M2 whole entry, looked up): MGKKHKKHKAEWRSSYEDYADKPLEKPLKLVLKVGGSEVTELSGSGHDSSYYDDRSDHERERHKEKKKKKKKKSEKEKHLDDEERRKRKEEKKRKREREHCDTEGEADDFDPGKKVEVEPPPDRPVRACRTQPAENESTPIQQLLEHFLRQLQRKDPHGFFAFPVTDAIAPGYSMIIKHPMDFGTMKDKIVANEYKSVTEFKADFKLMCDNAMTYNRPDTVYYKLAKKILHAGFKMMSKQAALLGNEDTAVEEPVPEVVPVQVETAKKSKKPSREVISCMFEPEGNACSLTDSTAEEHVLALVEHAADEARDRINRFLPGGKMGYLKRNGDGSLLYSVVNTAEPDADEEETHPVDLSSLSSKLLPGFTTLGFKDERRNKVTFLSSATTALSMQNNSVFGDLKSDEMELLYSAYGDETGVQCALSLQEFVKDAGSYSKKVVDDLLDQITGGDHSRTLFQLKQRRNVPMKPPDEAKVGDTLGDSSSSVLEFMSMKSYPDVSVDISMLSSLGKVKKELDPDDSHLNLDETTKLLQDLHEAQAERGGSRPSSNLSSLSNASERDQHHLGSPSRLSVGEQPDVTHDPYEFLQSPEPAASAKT

[4] = target: T2, von Hippel-Lindau disease tumor suppressor/Bromodomain-containing protein 9 (Homo sapiens); assay: PROTAC activity at VHL/HiBiT-tagged BRD9 expressed in HEK293 assessed as BRD9 ubiquitination at 1 uM measured upto 60 mins by NanoBRET assay; format: cell-based
[5] = target: T1, von Hippel-Lindau disease tumor suppressor/Bromodomain-containing protein 7 (Homo sapiens); assay: PROTAC activity at VHL/HiBiT-tagged BRD7 expressed in HEK293 assessed as BRD7 ubiquitination at 1 uM measured upto 60 mins by NanoBRET assay; format: cell-based
[6] = target: T1, von Hippel-Lindau disease tumor suppressor/Bromodomain-containing protein 7 (Homo sapiens); assay: PROTAC activity at VHL/BRD7 in human Ri-1 cells assessed as remaining BRD7 protein level at 100 nM incubated for 24 hrs by Western blot analysis relative to control; format: cell-based
Outline: (§1)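 Ri-1 cells exposed to compound for the stated time before harvest; BRD9, BRD7 and β-actin measured by Western blot, band intensities quantified and set against DMSO-treated control.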

[7] = target: T1, von Hippel-Lindau disease tumor suppressor/Bromodomain-containing protein 7 (Homo sapiens); assay: PROTAC activity at VHL/BRD7 in human Ri-1 cells assessed as remaining BRD7 protein level at 100 nM incubated for 4 hrs by Western blot analysis relative to control; format: cell-based; outline: as §1
[8] = target: T1, von Hippel-Lindau disease tumor suppressor/Bromodomain-containing protein 7 (Homo sapiens); assay: PROTAC activity at VHL/BRD7 in human Ri-1 cells assessed as remaining BRD7 protein level at 100 nM incubated for 1 hrs by Western blot analysis relative to control; format: cell-based; outline: as §1
[9] = target: T1, von Hippel-Lindau disease tumor suppressor/Bromodomain-containing protein 7 (Homo sapiens); assay: PROTAC activity at VHL/BRD7 in human Ri-1 cells assessed as remaining BRD7 protein level at 100 nM incubated for 30 mins by Western blot analysis relative to control; format: cell-based; outline: as §1
[10] = target: T1, von Hippel-Lindau disease tumor suppressor/Bromodomain-containing protein 7 (Homo sapiens); assay: PROTAC activity at VHL/BRD7 in human Ri-1 cells assessed as remaining BRD7 protein level at 10 nM incubated for 30 mins by Western blot analysis relative to control; format: cell-based
[11] = target: T2, von Hippel-Lindau disease tumor suppressor/Bromodomain-containing protein 9 (Homo sapiens); assay: PROTAC activity at VHL/BRD9 in human Ri-1 cells assessed as remaining BRD9 protein level at 10 nM incubated for 1 hrs by Western blot analysis relative to control; format: cell-based; outline: as §1
[12] = target: T2, von Hippel-Lindau disease tumor suppressor/Bromodomain-containing protein 9 (Homo sapiens); assay: PROTAC activity at VHL/BRD9 in human Ri-1 cells assessed as remaining BRD9 protein level at 100 nM incubated for 1 hrs by Western blot analysis relative to control; format: cell-based; outline: as §1
[13] = target: T2, von Hippel-Lindau disease tumor suppressor/Bromodomain-containing protein 9 (Homo sapiens); assay: PROTAC activity at VHL/BRD9 in human Ri-1 cells assessed as remaining BRD9 protein level at 100 nM incubated for 30 mins by Western blot analysis relative to control; format: cell-based; outline: as §1
[14] = target: T2, von Hippel-Lindau disease tumor suppressor/Bromodomain-containing protein 9 (Homo sapiens); assay: PROTAC activity at VHL/BRD9 in human Ri-1 cells assessed as remaining BRD9 protein level at 1 uM incubated for 2 hrs by Western blot analysis relative to control; format: cell-based; outline: as §1
[15] = target: T2, von Hippel-Lindau disease tumor suppressor/Bromodomain-containing protein 9 (Homo sapiens); assay: PROTAC activity at VHL/BRD9 in human Ri-1 cells assessed as remaining BRD9 protein level at 1 uM incubated for 8 hrs by Western blot analysis relative to control; format: cell-based; outline: as §1
[16] = target: T1, von Hippel-Lindau disease tumor suppressor/Bromodomain-containing protein 7 (Homo sapiens); assay: PROTAC activity at VHL/BRD7 in human Ri-1 cells assessed as remaining BRD7 protein level at 1 uM incubated for 8 hrs by Western blot analysis relative to control; format: cell-based
[17] = target: T2, von Hippel-Lindau disease tumor suppressor/Bromodomain-containing protein 9 (Homo sapiens); assay: PROTAC activity at VHL/BRD9 in human Ri-1 cells assessed as remaining BRD9 protein level at 100 nM incubated for 8 hrs by Western blot analysis relative to control; format: cell-based; outline: as §1
[18] = target: T2, von Hippel-Lindau disease tumor suppressor/Bromodomain-containing protein 9 (Homo sapiens); assay: PROTAC activity at VHL/BRD9 in human Ri-1 cells assessed as remaining BRD9 protein level at 1 nM incubated for 8 hrs by Western blot analysis relative to control; format: cell-based; outline: as §1
[19] = target: T2, von Hippel-Lindau disease tumor suppressor/Bromodomain-containing protein 9 (Homo sapiens); assay: PROTAC activity at VHL/BRD9 in human Ri-1 cells assessed as remaining BRD9 protein level at 0.1 nM incubated for 8 hrs by Western blot analysis relative to control; format: cell-based; outline: as §1
[20] = target: T2, von Hippel-Lindau disease tumor suppressor/Bromodomain-containing protein 9 (Homo sapiens); assay: PROTAC activity at VHL/BRD9 in human Ri-1 cells assessed as remaining BRD9 protein level at 100 nM incubated for 2 hrs by Western blot analysis relative to control; format: cell-based; outline: as §1
[21] = target: T2, von Hippel-Lindau disease tumor suppressor/Bromodomain-containing protein 9 (Homo sapiens); assay: PROTAC activity at VHL/BRD9 in human Ri-1 cells assessed as remaining BRD9 protein level at 10 nM incubated for 2 hrs by Western blot analysis relative to control; format: cell-based; outline: as §1
[22] = target: T2, von Hippel-Lindau disease tumor suppressor/Bromodomain-containing protein 9 (Homo sapiens); assay: PROTAC activity at VHL/BRD9 in human Ri-1 cells assessed as remaining BRD9 protein level at 1 nM incubated for 2 hrs by Western blot analysis relative to control; format: cell-based; outline: as §1
[23] = target: T1, von Hippel-Lindau disease tumor suppressor/Bromodomain-containing protein 7 (Homo sapiens); assay: PROTAC activity at VHL/BRD7 in human Ri-1 cells assessed as remaining BRD7 protein level at 10 nM incubated for 8 hrs by Western blot analysis relative to control; format: cell-based; outline: as §1
[24] = target: T1, von Hippel-Lindau disease tumor suppressor/Bromodomain-containing protein 7 (Homo sapiens); assay: PROTAC activity at VHL/BRD7 in human Ri-1 cells assessed as remaining BRD7 protein level at 0.1 nM incubated for 8 hrs by Western blot analysis relative to control; format: cell-based
[25] = target: T1, von Hippel-Lindau disease tumor suppressor/Bromodomain-containing protein 7 (Homo sapiens); assay: PROTAC activity at VHL/BRD7 in human Ri-1 cells assessed as remaining BRD7 protein level at 10 nM incubated for 48 hrs by Western blot analysis relative to control; format: cell-based; outline: as §1
[26] = target: T1, von Hippel-Lindau disease tumor suppressor/Bromodomain-containing protein 7 (Homo sapiens); assay: PROTAC activity at VHL/BRD7 in human Ri-1 cells assessed as remaining BRD7 protein level at 100 nM incubated for 48 hrs by Western blot analysis relative to control; format: cell-based; outline: as §1
[27] = target: T3, Von Hippel-Lindau disease tumor suppressor/Elongin B/Elongin C (Homo sapiens) (UniProt P40337+Q15370+Q15369); assay: Negative co-operative binding affinity to 6His-tagged human VHL/ElonginC/ElonginB expressed in Escherichia coli BL21 (DE3) cells assessed as total gibb's free energy change in the presence of BRD9-BD as complex with compound by ITC analysis
T3 sequence (P40337 whole entry, looked up): as the sequence (P40337 whole entry, looked up) above
T3 sequence (Q15369 whole entry, looked up): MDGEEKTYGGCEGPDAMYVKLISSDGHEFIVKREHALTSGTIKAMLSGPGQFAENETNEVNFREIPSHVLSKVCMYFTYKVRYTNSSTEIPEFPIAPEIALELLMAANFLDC
T3 sequence (Q15370 whole entry, looked up): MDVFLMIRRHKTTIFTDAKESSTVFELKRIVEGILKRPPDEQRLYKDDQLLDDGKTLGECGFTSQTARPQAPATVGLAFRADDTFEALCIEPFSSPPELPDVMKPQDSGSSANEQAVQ

[28] = target: T3, Von Hippel-Lindau disease tumor suppressor/Elongin B/Elongin C (Homo sapiens); assay: Co-operative binding affinity to 6His-tagged human VHL/ElonginC/ElonginB expressed in Escherichia coli BL21 (DE3) cells assessed as maximal intensity in the presence of BRD9-BD as complex with compound incubated for 1 hrs by AlphaLISA proximity assay

T1 sequence (P40337 whole entry, looked up): as the sequence (P40337 whole entry, looked up) above
T1 sequence (Q9NPI1 whole entry, looked up): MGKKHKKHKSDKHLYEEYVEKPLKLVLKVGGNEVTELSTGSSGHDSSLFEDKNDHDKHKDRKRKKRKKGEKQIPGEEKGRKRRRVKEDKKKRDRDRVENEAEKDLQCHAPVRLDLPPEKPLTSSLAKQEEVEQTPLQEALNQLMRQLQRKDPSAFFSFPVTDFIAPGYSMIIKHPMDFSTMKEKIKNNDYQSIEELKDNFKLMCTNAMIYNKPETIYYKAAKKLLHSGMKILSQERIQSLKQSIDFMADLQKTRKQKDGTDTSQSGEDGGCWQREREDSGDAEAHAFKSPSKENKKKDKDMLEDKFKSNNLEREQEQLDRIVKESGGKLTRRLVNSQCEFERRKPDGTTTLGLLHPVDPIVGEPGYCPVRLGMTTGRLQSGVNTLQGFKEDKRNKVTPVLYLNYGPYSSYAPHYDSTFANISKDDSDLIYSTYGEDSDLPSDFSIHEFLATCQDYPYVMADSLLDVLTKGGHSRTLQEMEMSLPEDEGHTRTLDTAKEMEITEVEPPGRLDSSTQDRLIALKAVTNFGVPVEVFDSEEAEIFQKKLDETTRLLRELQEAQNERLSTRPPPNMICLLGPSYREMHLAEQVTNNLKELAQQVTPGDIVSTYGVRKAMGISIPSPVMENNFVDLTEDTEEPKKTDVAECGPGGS

SMILES: COc1cc(-c2cn(C)c(=O)c3cnccc23)cc(OC)c1CN1CCN(CCCCCOc2cc(-c3scnc3C)ccc2CNC(=O)[C@@H]2C[C@@H](O)CN2C(=O)[C@@H](NC(=O)C2(F)CC2)C(C)(C)C)CC1
- Activity [1]: inactive
- IC50 [2]: 39.8 nM
- Activity [3]: inactive
- Activity [4]: Active
- Activity [5]: Active
- Activity [6]: 4%
- Activity [7]: 7%
- Activity [8]: 31%
- Activity [9]: 40%
- Activity [10]: 70%
- Activity [11]: 64%
- Activity [12]: 34%
- Activity [13]: 48%
- Activity [14]: 52%
- Activity [15]: 16%
- Activity [16]: 5%
- Activity [17]: 2%
- Activity [18]: 62%
- Activity [19]: 80%
- Activity [20]: 21%
- Activity [21]: 35%
- Activity [22]: 98%
- Activity [23]: 33%
- Activity [24]: 109%
- Activity [25]: 12%
- Activity [26]: 3%
- deltaG [27]: -21.7 kcal/mol
- Activity [28]: 1.47 10^6No_unit
